The values that follow come from article PMC3855444 (Bioorganic & medicinal chemistry, 2013).

Assay [1] deals with hepatitis C virus (JFH-1). The assay is classed as cell-based. The conditions noted are these: Huh7.5.1 cells infected with JFH-1 (MOI 0.05), HCV core protein at 72 h. The gist of the method: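 Huh7.5.1 cells (150,000 per well) were plated and infected with JFH-1 the next day at 0.05 focus forming units per cell. After 5 h the inoculum was replaced with fresh medium containing test compound at three concentrations chosen from the 72 h ATP-based cytotoxicity data. Lysates were harvested 72 h later, loaded at equal total protein, and probed for HCV core by Western blot.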

Assay [2] concerns UDP-glucuronosyltransferase (UGT). Type of assay: in vitro ADME, human. The conditions noted are these: 100 μM, HLM.

Regarding `COc1cc(O)c2c(c1)O[C@H](c1ccc3c(c1)O[C@@H](CO)[C@H](c1ccc(O)c(OC)c1)O3)[C@@H](O)C2=O` [compound 8, 7-O-Methylisosilybin B], in assay [1], the “anti-HCV activity upon methylation relative to the corresponding parent compound” value is recorded as “slight enhancement”.
Consider `COc1cc(O)c2c(c1)O[C@H](c1ccc3c(c1)O[C@@H](c1ccc(O)c(OC)c1)[C@H](CO)O3)[C@@H](O)C2=O` [compound 4, 7-O-Methylsilybin B], for which the “anti-HCV activity upon methylation relative to the corresponding parent compound” value in assay [1] is listed as “reduced”.
The same measure, in the same setting: as for `COc1cc(O)c2c(c1)O[C@H](c1cc(O)c3c(c1)[C@@H](CO)[C@H](c1ccc(O)c(OC)c1)O3)[C@@H](O)C2=O` [compound 10, 7-O-Methylsilychristin], the entry is “improved anti-HCV activity”.
For the compound `COc1cc(O)c2c(c1)O[C@H](c1ccc(O)c3c1[C@@H](CO)[C@H](c1ccc(O)c(OC)c1)O3)[C@@H](O)C2=O` [compound 12, 7-O-Methylisosilychristin], the “anti-HCV activity upon methylation relative to the corresponding parent compound” value in assay [1] is listed as “improved anti-HCV activity”. Further, in assay [2], the “inhibition of UGT activity, parent versus methylated analogue, in words” value was “more potent than isosilychristin (11)”.
For the compound `COc1cc(O)c2c(c1)O[C@H](c1ccc3c(c1)O[C@H](c1ccc(O)c(OC)c1)[C@@H](CO)O3)[C@@H](O)C2=O` [compound 2, 7-O-Methylsilybin A], the “anti-HCV activity upon methylation relative to the corresponding parent compound” value in assay [1] is “retained”.
The same measure, in the same setting: the value for `COc1cc(O)c2c(c1)O[C@H](c1ccc3c(c1)O[C@H](CO)[C@@H](c1ccc(O)c(OC)c1)O3)[C@@H](O)C2=O` [compound 6, 7-O-Methylisosilybin A] was “reduced”.
